In brackets after ≈: the same amount, converted by molar mass.
Legend:
[1] = Inhibition of wild-type Staphylococcus aureus topoisomerase 4-mediated decatenation of kDNA after 30 mins by gel electrophoresis assay
Staphylococcus aureus [2] = experiment: Antibacterial activity against methicillin- and quinolone-resistant Staphylococcus aureus ATCC700699 after 24 hrs by microdilution method; format: functional; conditions: ATCC700699, 24 h
How it was run: (§1)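 Broth microdilution; MIC read as the lowest compound concentration that prevents visible bacterial growth after incubation at 37 °C for 18–24 h, and expressed in μg/mL.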

[3] = Inhibition of Staphylococcus aureus topoisomerase 4 Ser80Phe mutant-mediated decatenation of kDNA after 30 mins by gel electrophoresis assay
Staphylococcus aureus [4] = experiment: Antibacterial activity against methicillin-resistant Staphylococcus aureus ATCC 700699 after 24 hrs by microdilution method; format: functional; conditions: ATCC700699, 24 h; how it was run: as §1
Escherichia coli = experiment: Antibacterial activity against Escherichia coli ATCC25922 after 24 hrs by microdilution method; format: functional; conditions: ATCC25922, 24 h
How it was run: (§2)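 MIC taken as the lowest concentration with no visible bacterial growth after 18-24 h at 37 °C, given in μg/mL; modal value of multiple experiments.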

Staphylococcus aureus [5] = experiment: Antibacterial activity against methicillin-sensitive Staphylococcus aureus ATCC 29213 after 24 hrs by microdilution method; format: functional; conditions: ATCC 29213, 24 h; how it was run: as §2
[6] = Cytotoxicity against human Hep2 cells after 72 hrs by alamar blue assay; format: cell-based; conditions: HEp-2 cells
Staphylococcus aureus [7] = experiment: Antibacterial activity against methicillin-resistant Staphylococcus aureus clinical isolate after 24 hrs by microdilution method; format: functional; how it was run: as §1
DNA gyrase = DNA gyrase (Staphylococcus aureus, UniProt P0A0K8+P20831); experiment: Inhibition of wild-type Staphylococcus aureus DNA gyrase assessed as inhibition of supercoiling of pBR322 DNA after 60 min by gel electrophoresis assay; format: protein-complex assay
[8] = system: DNA gyrase subunit A (Staphylococcus aureus), P20831 [S84L]; experiment: Ratio of ciprofloxacin IC50 to compound IC50 for Staphylococcus aureus DNA gyrase Ser84Leu mutant
DNA gyrase subunit A = DNA gyrase subunit A (Staphylococcus aureus, UniProt P20831, S84L); experiment: Inhibition of Staphylococcus aureus DNA gyrase Ser84Leu mutant assessed as inhibition of supercoiling of pBR322 DNA after 60 min by gel electrophoresis assay
Staphylococcus aureus [9] = experiment: Ratio of levofloxacin MIC to compound MIC for methicillin-resistant Staphylococcus aureus clinical isolate; format: functional
Staphylococcus aureus [10] = experiment: Ratio of vancomycin MIC to compound MIC for methicillin-resistant Staphylococcus aureus clinical isolate; format: functional
Staphylococcus aureus [11] = experiment: Ratio of ciprofloxacin IC50 to compound IC50 for Staphylococcus aureus topoisomerase 4 Ser80Phe mutant
Staphylococcus aureus [12] = experiment: Ratio of ciprofloxacin IC50 to compound IC50 for wild-type Staphylococcus aureus topoisomerase 4
[13] = target: DNA gyrase (Staphylococcus aureus) (UniProt P0A0K8+P20831); experiment: Ratio of ciprofloxacin IC50 to compound IC50 for wild-type Staphylococcus aureus DNA gyrase; format: protein-complex assay

Row | SMILES | IC50 [1] [nM] | MIC (Staphylococcus aureus [2]) [µg/mL] | IC50 [3] [nM] | MIC (Staphylococcus aureus [4]) [µg/mL] | MIC (Escherichia coli) [µg/mL] | MIC (Staphylococcus aureus [5]) [µg/mL] | CC50 at 72 h [6] [nM] | MIC (Staphylococcus aureus [7]) [µg/mL] | MIC50 (Staphylococcus aureus [7]) [µg/mL] | MIC90 (Staphylococcus aureus [7]) [µg/mL] | IC50 (DNA gyrase) [nM] | Ratio [8] | IC50 (DNA gyrase subunit A) [nM] | Ratio (Staphylococcus aureus [9]) | Ratio (Staphylococcus aureus [10]) | Ratio (Staphylococcus aureus [11]) | Ratio IC50 (Staphylococcus aureus [12]) | Ratio IC50 [13]
1 | COc1c(N2C[C@@H]3CCCN[C@@H]3C2)c(F)cc2c(=O)c(C(=O)O)cn(C3CC3)c12 [MOXIFLOXACIN] | 1000 | 4 (≈ 9.96 µM) | 11900 | 2 (≈ 4.98 µM) | 0.03 (≈ 0.0747 µM) | 0.06 (≈ 0.149 µM) | > 100000 | – | – | – | – | – | – | – | – | – | – | –
2 | CC(=O)NC[C@H]1CN(c2ccc(N3CCOCC3)c(F)c2)C(=O)O1 [LINEZOLID] | – | – | – | – | – | – | – | 1 (≈ 2.96 µM) | 1 (≈ 2.96 µM) | 2 (≈ 5.93 µM) | – | – | – | – | – | – | – | –
3 | COc1c(N2CC[C@@H](C(C)(C)N)C2)c(F)cc2c(=O)c3c(=O)[nH]sc3n(C3CC3)c12 | 120 | 0.06 (≈ 0.139 µM) | 600 | 0.06 (≈ 0.139 µM) | 0.06 (≈ 0.139 µM) | 0.004 (≈ 0.00925 µM) | 9000 | – | 0.06 (≈ 0.139 µM) | 0.25 (≈ 0.578 µM) | 680 | > 48 | 4200 | 256 | 4 | 95 | – | –
4 | COc1c(N2CC[C@@H]([C@H](C)NCCF)C2)c(F)cc2c(=O)c3c(=O)[nH]sc3n(C3CC3)c12 (mixture of isomers) | 60 | 0.13 | 660 | 0.13 | 0.06 | 0.002 | 73000 | – | – | – | 1320 | – | 12000 | – | – | – | – | –
5 | Cc1onc(-c2ccccc2)c1C(=O)N[C@@H]1C(=O)N2[C@@H]1SC(C)(C)[C@@H]2C(=O)O [OXACILLIN] | – | – | – | – | – | – | – | – | > 16 | > 16 | – | – | – | – | – | – | – | –
6 | O=C(O)c1cn(C2CC2)c2cc(N3CCNCC3)c(F)cc2c1=O [CIPROFLOXACIN] | 3000 | 32 (≈ 96.6 µM) | 57000 | 32 (≈ 96.6 µM) | – | 0.25 (≈ 0.754 µM) | > 100000 | – | – | – | – | – | – | – | – | – | – | –
7 | CO/N=C1\CN(c2nc3c(cc2F)c(=O)c(C(=O)O)cn3C2CC2)CC1CN (stereo unspecified) [GEMIFLOXACIN] | 400 | – | 9800 | 2 (≈ 5.14 µM) | 4 (≈ 10.3 µM) | 0.03 (≈ 0.077 µM) | – | – | – | – | – | – | > 200000 | – | – | – | – | –
8 | CN[C@H](CC(C)C)C(=O)N[C@H]1C(=O)N[C@@H](CC(N)=O)C(=O)N[C@H]2C(=O)N[C@H]3C(=O)N[C@H](C(=O)N[C@H](C(=O)O)c4cc(O)cc(O)c4-c4cc3ccc4O)[C@H](O)c3ccc(c(Cl)c3)Oc3cc2cc(c3O[C@@H]2O[C@H](CO)[C@@H](O)[C@H](O)[C@H]2O[C@H]2C[C@](C)(N)[C@H](O)[C@H](C)O2)Oc2ccc(cc2Cl)[C@H]1O [VANCOMYCIN] | – | – | – | – | – | – | – | – | 1 (≈ 0.69 µM) | 1 (≈ 0.69 µM) | – | – | – | – | – | – | – | –
9 | CN[C@@H](C)[C@@H]1CCN(c2c(F)cc3c(=O)c4c(=O)[nH]sc4n(C4CC4)c3c2OC)C1 (mixture of isomers) | 110 | 0.25 | 1160 | 0.25 | 0.03 | 0.008 | 12000 | – | – | – | 1100 | – | 18700 | – | – | – | – | –
10 | C[C@H]1COc2c(N3CCN(C)CC3)c(F)cc3c(=O)c(C(=O)O)cn1c23.C[C@H]1COc2c(N3CCN(C)CC3)c(F)cc3c(=O)c(C(=O)O)cn1c23.O [LEVOFLOXACIN] | – | – | – | – | – | – | – | – | 16 | > 16 | – | – | – | – | – | – | – | –
11 | COc1c(N2CC[C@@H]([C@H](C)N)C2)c(F)cc2c(=O)c3c(=O)[nH]sc3n(C3CC3)c12 (mixture of isomers) | 40 | 0.06 | 470 | 0.06 | 0.008 | 0.002 | 6000 | – | 0.06 | 0.5 | 680 | > 62 | 3200 | – | – | 121 | 75 | 91

Source: ChEMBL document CHEMBL1772978, “Exploration of the activity of 7-pyrrolidino-8-methoxyisothiazoloquinolones against methicillin-resistant Staphylococcus aureus (MRSA)” (J Med Chem, 2011)
